Calls of active or inactive are those of the source. The calls are words filed in the database; no cut-off is given here.
Columns and labels:
HeLa [1] = experiment: Cytotoxicity against human HeLa cells assessed as cell viability at 800 uM after 48 hrs by alamar blue assay relative to control; type: functional; conditions: read-out: Activity
Summary of the method: (§1)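 HeLa cells in MEM with 10% FBS, 1% NEAA, 2 mM glutamine and 1% antibiotic-antimycotic were seeded at 1 x 10^5 cells/ml and grown 24 h at 37°C, 5% CO2. They were exposed 48 h to compound serially diluted in growth medium, in duplicate wells. Alamar Blue was added for 3 h, then 30 min at room temperature, and fluorescence read at ex 544/em 590 nm. Values are % of DMSO-only control, means ± SEM, with ANOVA and Dunnett's test.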

HeLa [2] = experiment: Cytotoxicity against human HeLa cells assessed as loss of cells after 48 hrs by inverted microscopic analysis; type: functional, cell-based
Summary of the method: (§2)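 HeLa cultures were treated 48 h with increasing compound concentrations in growth medium, with controls given growth medium only. Bright-field images were then taken on an inverted microscope at x10 and examined for cell loss and rounding of remaining cells.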

PC-3 = experiment: Cytotoxicity against human PC3 cells assessed as reduction in cell viability after 48 hrs by alamar blue assay; type: functional, cell-based
HeLa [3] = experiment: Cytotoxicity against human HeLa cells assessed as cell rounding after 48 hrs by inverted microscopic analysis; type: functional, cell-based; summary of the method: as §2
NCI-H460 = experiment: Cytotoxicity against human H460 cells assessed as reduction in cell viability after 48 hrs by alamar blue assay; type: functional, cell-based
HeLa [4] = experiment: Cytotoxicity against human HeLa cells assessed as cell viability at 1600 uM after 48 hrs by alamar blue assay relative to control; type: functional; conditions: read-out: Activity; summary of the method: as §1

SMILES | viability at 800 µM (HeLa [1]) [%] | Activity (HeLa [2]) | Activity (PC-3) | Activity (HeLa [3]) | Activity (NCI-H460) | viability at 1600 µM (HeLa [4]) [%]
COc1cc(/C=C/C(=O)OC(=O)/C=C/c2ccc(O)c(OC)c2)ccc1O | 22.3 | Dose-dependent effect | inactive | Dose-dependent effect | inactive | 5.3
COC(=O)[C@@]1(OC(=O)/C=C/c2ccc(O)c(O)c2)C[C@@H](O)[C@@H](OC(=O)/C=C/c2ccc(O)c(O)c2)[C@H](OC(=O)/C=C/c2ccc(O)c(O)c2)C1 | 71 | Dose-dependent effect | inactive | Dose-dependent effect | inactive | 19.6
